One molecule from ChEMBL document CHEMBL4138048, “Synthesis of substituted 2H-benzo[e]indazole-9-carboxylate as a potent antihyperglycemic agent that may act through IRS-1, Akt and GSK-3β pathways” (Medchemcomm, 2017) can be followed below.

Data set [1] has as its system L6. The data set can be described thus: Stimulation of [3H]2-deoxyglucose uptake in rat L6 cells at 2.5 uM incubated for 16 hrs by scintillation counting method. It is filed as functional, cell-based. The procedure, abridged: (§1)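 L6 myotubes incubated with the compound […]; insulin at 100 nM for 20 min served as the positive control. Uptake of ³H-2-deoxyglucose measured and expressed as fold stimulation relative to the control condition.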

Data set [2] deals with Mus musculus. Description: Antihyperglycemic activity in db/db mouse assessed as reduction in fasting blood glucose level at 10 mg/kg, po qd for 15 days. Format: functional. Details: scale not given: the % may be the effect or the level left. The procedure, abridged: (§2)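 db/db mice given 3, 10 or 30 mg/kg orally once a day for 15 consecutive days, alongside vehicle controls. Serum triglyceride, total cholesterol, HDL-C and insulin measured, along with fasting blood glucose. Expressed as mean % change in 5 animals per group versus control.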

Data set [3] deals with Mus musculus. The data set can be described thus: Antihyperglycemic activity in db/db mouse assessed as improvement on glucose tolerance by measuring blood glucose AUC level at 30 mg/kg, po qd for 10 days by oral glucose tolerance test. Format: functional. The procedure, abridged:
(§3)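 db/db mice dosed orally once daily for 15 consecutive days at 3, 10 or 30 mg/kg, with vehicle controls and pioglitazone at 10 mg/kg. Oral glucose tolerance tests on day 10 and day 15. Overall improvement in glucose tolerance calculated against vehicle control. Mean % change in 5 animals per group.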

Data set [4] deals with Mus musculus. The data set can be described thus: Antihyperglycemic activity in db/db mouse assessed as reduction in fasting blood glucose level at 3 to 30 mg/kg, po qd for 15 days. It is filed as functional, organism-based. The procedure, abridged: as §2
In data set [5] the test system is Mus musculus. Description: Antihyperglycemic activity in db/db mouse assessed as reduction in triglyceride level at 3 mg/kg, po qd for 15 days. Format: functional. Set-up: scale not given: the % may be the effect or the level left. In short, it runs like this: as §2
In data set [6] the test system is L6. The data set can be described thus: Stimulation of [3H]2-deoxyglucose uptake in rat L6 cells at 10 uM incubated for 16 hrs by scintillation counting method relative to untreated control. Format: functional. The procedure, abridged: as §1
For data set [7], the target named is T1, Tyrosine-protein phosphatase non-receptor type 1 (Homo sapiens) (UniProt P18031).
T1 sequence (whole entry): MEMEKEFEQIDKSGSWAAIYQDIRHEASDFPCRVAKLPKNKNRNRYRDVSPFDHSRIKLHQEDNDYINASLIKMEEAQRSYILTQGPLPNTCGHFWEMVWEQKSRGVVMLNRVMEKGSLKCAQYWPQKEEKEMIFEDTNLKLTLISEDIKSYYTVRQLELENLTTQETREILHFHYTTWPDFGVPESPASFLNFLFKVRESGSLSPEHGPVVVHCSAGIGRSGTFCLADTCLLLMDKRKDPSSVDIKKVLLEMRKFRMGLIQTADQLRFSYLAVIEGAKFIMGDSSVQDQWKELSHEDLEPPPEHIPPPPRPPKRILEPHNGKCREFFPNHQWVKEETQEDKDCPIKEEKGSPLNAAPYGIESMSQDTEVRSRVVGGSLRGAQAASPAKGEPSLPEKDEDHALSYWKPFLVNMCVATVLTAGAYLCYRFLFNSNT
The data set can be described thus: Inhibition of human recombinant PTP1B using IR5 insulin receptor-beta (1142 to 1153 residues, pY1146) substrate BY Malachite green dye based assay.

Data set [8] has as its system Mus musculus. Description: Antihyperglycemic activity in db/db mouse assessed as reduction in cholesterol level at 30 mg/kg, po qd for 15 days. Details: scale not given: the % may be the effect or the level left. It is filed as functional. The procedure, abridged:
as §2

The test system of data set [9] is Rattus norvegicus. Description: Antihyperglycemic activity in albino Wistar rat assessed as reduction in blodd glucose level at 100 mg/kg, po dosed 30 mins before sucrose load and measured 30 to 120 mins post sucrose injection by glucometry. Format: functional, organism-based. In short, it runs like this: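 Normal albino rats given an oral sucrose load, with a single oral dose of 100 mg/kg b.wt. Blood glucose profile followed after the load, and glucose AUC taken over 0–2 h. Percent inhibition of the postprandial rise in blood glucose calculated against control. Mean % change in 5 animals per group.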

Data set [10] deals with T2, Tyrosine-protein phosphatase non-receptor type 1 (Rattus norvegicus) (UniProt P20417).
T2 sequence (whole entry): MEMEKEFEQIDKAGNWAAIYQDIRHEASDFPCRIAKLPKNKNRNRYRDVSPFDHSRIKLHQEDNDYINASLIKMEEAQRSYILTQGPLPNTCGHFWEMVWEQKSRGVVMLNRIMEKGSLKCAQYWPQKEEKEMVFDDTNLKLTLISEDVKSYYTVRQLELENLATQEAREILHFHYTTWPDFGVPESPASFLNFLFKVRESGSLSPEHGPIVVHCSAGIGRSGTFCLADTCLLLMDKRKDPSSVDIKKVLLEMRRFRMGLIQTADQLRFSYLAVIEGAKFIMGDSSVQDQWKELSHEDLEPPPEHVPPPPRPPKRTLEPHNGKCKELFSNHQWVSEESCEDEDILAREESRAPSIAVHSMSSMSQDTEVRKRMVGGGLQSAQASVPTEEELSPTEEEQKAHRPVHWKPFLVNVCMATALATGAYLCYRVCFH
The data set can be described thus: Inhibition of PTP1B in rat L6 cells assessed as increase in insulin-stimulated GSK3beta Ser9 phosphorylation at 10 to 25 uM pre-incubated for 16 hrs before insulin stimulation for 10 mins by Western blot method. It is filed as cell-based. The procedure, abridged:
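L6 myotubes treated for 16 h with the compound at the indicated concentrations, then stimulated with insulin (100 nM) for 10 min. Cells lysed and analysed by western blot. Densitometry of p-IRS-1, p-AKT and p-GSK, each relative to its total form. Compared with control and with insulin-treated control.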
On the technique in general: Immunoblotting shows a protein as a band on a membrane.

Data set [11] relates to Mus musculus. Description: Antihyperglycemic activity in db/db mouse assessed as improvement on glucose tolerance by measuring blood glucose AUC level at 10 mg/kg, po qd for 15 days by oral glucose tolerance test. Format: functional. In short, it runs like this: as §3
Data set [12] concerns Mus musculus. The data set can be described thus: Antihyperglycemic activity in db/db mouse assessed as improvement on glucose tolerance by measuring blood glucose AUC level at 3 to 30 mg/kg, po qd for 10 days by oral glucose tolerance test. It is filed as functional, organism-based. In short, it runs like this: as §3
Data set [13] has as its system Mus musculus. The data set can be described thus: Antihyperglycemic activity in db/db mouse assessed as reduction in triglyceride level at 30 mg/kg, po qd for 15 days. Format: functional. Details: scale not given: the % may be the effect or the level left. In short, it runs like this: as §2
For data set [14], the system named is Mus musculus. The data set can be described thus: Toxicity in db/db mouse assessed as effect on food intake level at 3 to 30 mg/kg, po qd for 15 days by oral glucose tolerance test. Particulars: in vivo, 360 h. Format: organism-based.
For data set [15], the system named is Mus musculus. The data set can be described thus: Antihyperglycemic activity in db/db mouse assessed as reduction in insulin level at 10 mg/kg, po qd for 15 days. Format: functional. Details: scale not given: the % may be the effect or the level left. In short, it runs like this: as §2
Data set [16] deals with Mus musculus. The data set can be described thus: Antihyperglycemic activity in db/db mouse assessed as improvement on glucose tolerance by measuring blood glucose AUC level at 3 mg/kg, po qd for 15 days by oral glucose tolerance test. Format: functional. The procedure, abridged: as §3
For data set [17], the system named is L6. Description: Stimulation of [3H]2-deoxyglucose uptake in rat L6 cells at 10 uM incubated for 16 hrs by scintillation counting method. Format: functional, cell-based. The procedure, abridged:
as §1

In data set [18] the test system is Rattus norvegicus. The data set can be described thus: Antihyperglycemic activity in Sprague-Dawley rat model of STZ-induced diabetes assessed as improvement on glucose tolerance at 100 mg/kg, po dosed 30 mins before sucrose load and measured after 5 hrs post sucrose load by glucometry. Format: functional. In short, it runs like this: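 Sucrose-challenged streptozotocin-induced diabetic rats, single oral dose of 100 mg/kg b.wt. Blood glucose profile followed after sucrose load, and glucose AUC taken over 0–24 h. Percent improvement in glucose tolerance calculated at 5 h post sucrose load. Values are mean % change in 5 animals per group, compared with control.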

Activity calls are given as the source filed them. No cut-off for these calls is given here.

On to `COC(=O)c1c(SC)cc(-c2ccc(C)cc2)c2c1-c1cn(-c3ccccc3)nc1CC2`, for which the result in the data set on L6 [1], in the data set with Rattus norvegicus [9] and in the data set with L6 [17] was Active. Besides, the Activity was 14.1% in the data set with Mus musculus [2]; 25.7% in the data set with Mus musculus [3]; “Dose-dependent effect” with Mus musculus [4]; 8.98% in the data set with Mus musculus [5]; 22.7% in the data set on Mus musculus [8]; 20.1% in the data set with Mus musculus [11]. The Activity entry in the data set on Mus musculus [12] is “Dose-dependent effect”; with Mus musculus [13] it was 18.2%; in the data set on Mus musculus [14], “Non-Toxic”; with Mus musculus [15], 17.7%; in the data set with Mus musculus [16], 13.2%; in the data set with Rattus norvegicus [18] it was 23.1%. Further, the “fold change (FC)” value with L6 [6] came to 2. The inhibition result in [7] is “Dose-dependent effect”. In data set [10], the inhibition entry is “Active”.
